23 molecules from ChEMBL document CHEMBL1129041, “Design of orally active dual inhibitors of neutral endopeptidase and angiotensin-converting enzyme with long duration of action” (J Med Chem, 1996) can be followed below.

The target in assay [1] is T1, Angiotensin-converting enzyme (Rattus norvegicus, UniProt P47820).
T1 sequence (P47820 whole entry): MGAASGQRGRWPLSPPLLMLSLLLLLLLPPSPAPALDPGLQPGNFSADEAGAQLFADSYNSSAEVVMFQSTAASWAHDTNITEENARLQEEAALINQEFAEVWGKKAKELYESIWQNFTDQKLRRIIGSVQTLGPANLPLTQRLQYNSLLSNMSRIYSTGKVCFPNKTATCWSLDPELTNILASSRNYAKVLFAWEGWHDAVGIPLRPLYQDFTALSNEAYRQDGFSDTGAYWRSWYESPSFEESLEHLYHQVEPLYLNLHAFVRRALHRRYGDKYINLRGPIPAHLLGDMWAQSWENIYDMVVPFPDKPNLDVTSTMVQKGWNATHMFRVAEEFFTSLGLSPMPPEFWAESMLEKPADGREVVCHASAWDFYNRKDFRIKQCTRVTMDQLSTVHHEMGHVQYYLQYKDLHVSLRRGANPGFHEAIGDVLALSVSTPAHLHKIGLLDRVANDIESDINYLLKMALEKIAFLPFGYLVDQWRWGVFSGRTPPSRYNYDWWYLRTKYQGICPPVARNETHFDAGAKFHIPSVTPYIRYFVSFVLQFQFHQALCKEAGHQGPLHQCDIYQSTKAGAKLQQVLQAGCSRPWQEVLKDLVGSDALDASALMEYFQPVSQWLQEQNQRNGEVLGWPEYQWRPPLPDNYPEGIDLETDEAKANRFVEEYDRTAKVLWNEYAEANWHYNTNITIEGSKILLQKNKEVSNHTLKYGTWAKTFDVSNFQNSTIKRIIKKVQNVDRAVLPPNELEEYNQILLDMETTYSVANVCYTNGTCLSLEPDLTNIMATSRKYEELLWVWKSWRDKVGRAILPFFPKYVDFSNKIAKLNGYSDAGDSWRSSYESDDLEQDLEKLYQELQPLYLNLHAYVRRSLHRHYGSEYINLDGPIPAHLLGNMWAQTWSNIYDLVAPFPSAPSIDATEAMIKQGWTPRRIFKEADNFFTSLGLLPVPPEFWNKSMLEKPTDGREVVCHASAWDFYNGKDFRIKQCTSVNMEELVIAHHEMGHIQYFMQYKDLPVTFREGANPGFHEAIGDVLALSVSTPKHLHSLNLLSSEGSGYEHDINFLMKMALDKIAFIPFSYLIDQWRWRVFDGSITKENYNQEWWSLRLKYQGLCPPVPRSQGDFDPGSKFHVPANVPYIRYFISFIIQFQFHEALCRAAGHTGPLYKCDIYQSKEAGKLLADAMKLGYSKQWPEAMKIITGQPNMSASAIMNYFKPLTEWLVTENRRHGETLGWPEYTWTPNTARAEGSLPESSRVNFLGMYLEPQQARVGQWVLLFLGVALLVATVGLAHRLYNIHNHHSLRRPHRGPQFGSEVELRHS
The assay is described as follows: In vitro inhibition of rat angiotensin I converting enzyme. The method in brief: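 ACE purified from rat testis, 0.02 pmol/100 µL final, preincubated 15 min at 37 °C with varying inhibitor in 50 mM Tris-HCl pH 8.0. N-Cbz-Phe-His-Leu added to 0.05 mM final, 15 min; stopped with 2 M NaOH. His-Leu measured fluorimetrically (ex 365, em 495 nm) against a His-Leu calibration curve. IC50 is the mean ± SEM of three experiments in triplicate.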

The target in another assay is T2, Neprilysin (Oryctolagus cuniculus, UniProt P08049).
T2 sequence (P08049 whole entry): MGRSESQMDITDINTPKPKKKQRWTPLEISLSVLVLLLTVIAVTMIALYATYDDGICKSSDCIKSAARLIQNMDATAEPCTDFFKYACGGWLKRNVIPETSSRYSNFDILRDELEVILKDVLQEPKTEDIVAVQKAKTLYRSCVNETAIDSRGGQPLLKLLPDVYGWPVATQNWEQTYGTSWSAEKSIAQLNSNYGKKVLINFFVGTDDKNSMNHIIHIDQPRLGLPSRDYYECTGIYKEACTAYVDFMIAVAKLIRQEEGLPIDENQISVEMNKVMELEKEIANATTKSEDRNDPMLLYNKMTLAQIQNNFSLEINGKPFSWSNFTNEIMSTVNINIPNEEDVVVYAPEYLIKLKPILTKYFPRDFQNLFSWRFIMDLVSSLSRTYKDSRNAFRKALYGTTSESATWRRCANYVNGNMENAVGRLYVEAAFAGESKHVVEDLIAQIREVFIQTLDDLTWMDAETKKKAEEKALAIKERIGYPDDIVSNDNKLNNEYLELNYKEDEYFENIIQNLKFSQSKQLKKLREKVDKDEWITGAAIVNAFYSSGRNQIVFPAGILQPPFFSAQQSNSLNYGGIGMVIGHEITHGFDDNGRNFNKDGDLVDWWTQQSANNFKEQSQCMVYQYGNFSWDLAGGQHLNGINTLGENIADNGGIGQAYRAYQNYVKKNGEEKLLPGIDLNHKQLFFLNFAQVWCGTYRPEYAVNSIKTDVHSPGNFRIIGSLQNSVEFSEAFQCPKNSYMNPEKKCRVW
The assay is described as follows: In vitro inhibition of neutral endopeptidase. A digest of the protocol:
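NEP purified from rabbit kidney, 1 pmol/100 µL final, preincubated 15 min at 25 °C with increasing inhibitor concentrations in 50 mM Tris-HCl pH 7.4. Substrate [3H]-D-Ala2-Leu-enkephalin at 20 nM final, 30 min; stopped with 0.5 M HCl. [3H]Tyr-D-Ala-Gly separated on polystyrene beads and counted by scintillation. IC50 is the mean ± SEM of three independent experiments run in triplicate.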

Assay [2] has as its target T3, Neprilysin (Mus musculus) (UniProt Q61391).
T3 sequence (whole entry): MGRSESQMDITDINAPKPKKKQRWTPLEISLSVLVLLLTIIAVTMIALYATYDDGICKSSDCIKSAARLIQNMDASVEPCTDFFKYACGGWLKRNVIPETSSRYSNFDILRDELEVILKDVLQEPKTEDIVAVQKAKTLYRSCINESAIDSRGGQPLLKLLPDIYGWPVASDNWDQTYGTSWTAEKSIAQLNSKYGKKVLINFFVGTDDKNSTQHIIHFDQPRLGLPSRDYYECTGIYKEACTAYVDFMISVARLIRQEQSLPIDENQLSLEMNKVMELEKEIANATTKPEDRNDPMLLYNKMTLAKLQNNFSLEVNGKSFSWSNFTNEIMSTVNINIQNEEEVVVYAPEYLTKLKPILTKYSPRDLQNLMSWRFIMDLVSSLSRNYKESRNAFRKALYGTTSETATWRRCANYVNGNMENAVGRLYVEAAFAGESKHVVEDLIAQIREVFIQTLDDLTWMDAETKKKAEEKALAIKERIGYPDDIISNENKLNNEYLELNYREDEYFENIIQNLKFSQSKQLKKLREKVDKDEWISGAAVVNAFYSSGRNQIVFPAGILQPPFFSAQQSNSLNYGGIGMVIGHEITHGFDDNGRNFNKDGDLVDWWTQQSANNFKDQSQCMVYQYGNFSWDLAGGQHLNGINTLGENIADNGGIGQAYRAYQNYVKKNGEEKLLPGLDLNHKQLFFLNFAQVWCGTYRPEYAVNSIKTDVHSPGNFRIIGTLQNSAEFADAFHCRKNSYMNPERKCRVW
The assay is described as follows: In vivo percent inhibition activity against kidney Neutral endopeptidase 2 hr after oral administration of a dose of 2.6 x 10e-5 mol/kg. It counts as organism-based. A digest of the protocol: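 Mice given a single oral dose in 10% ethanol/10% cremophor/80% water; kidneys taken 2 h later and homogenized at 4 °C in 50 mM Tris-HCl pH 7.4. Membrane fraction (100000g) preincubated 5 min at 25 °C with bestatin and captopril, then incubated 10 min with [3H]-D-Ala2-Leu-enkephalin (2 × 10^-8 M). [3H]Tyr-D-Ala-Gly counted; blanks contained 10^-5 M retrothiorphan.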

Each structure is given as a SMILES string.

Take `Cc1ccccc1[C@@H]1CCC(C(=O)O)N1C(=O)CNC(=O)[C@@H](S)Cc1ccccc1` (single isomer, unassigned; 17): the half-maximal inhibitory concentration (IC50) (commonly the concentration that inhibits the measured activity by half) worked out at 33 nM in assay [1] and 8.5 nM at Neprilysin.
The matching figures for `CC[C@H](C)C(S)C(=O)NCC(=O)N1[C@@H](c2ccccc2)CC[C@H]1C(=O)O` (some centres not stated): 3.7 nM and 50 nM.
For `O=C(NCC(=O)N1[C@@H](c2ccccc2O)CC[C@H]1C(=O)O)[C@@H](S)Cc1ccccc1`, in that order: 0.5 nM and 1 nM.
In the case of `Cc1ccccc1C1CC[C@H](C(=O)O)N1C(=O)CNC(=O)[C@@H](S)Cc1ccccc1` (single isomer, unassigned), the 50% inhibitory concentration (IC50) in assay [1] turned out to be 112 nM; at Neprilysin, 25 nM.
Consider `O=C(NCC(=O)N1[C@@H](c2cccc(O)c2)CC[C@H]1C(=O)O)[C@@H](S)Cc1ccccc1`, for which the IC50 amounted to 1.5 nM in assay [1] and 2.4 nM against Neprilysin.
The matching figures for `COc1ccc(C[C@H](S)C(=O)NCC(=O)N2[C@@H](c3ccccc3OC)CC[C@H]2C(=O)O)cc1`: 2.2 nM and 2.5 nM.
The matching figures for `O=C(NCC(=O)N1[C@@H](c2ccccc2O)CC[C@H]1C(=O)O)C(S)Cc1ccc(Cl)cc1` (some centres not stated): 0.9 nM and 1.2 nM.
The matching figures for `COc1ccc(C[C@H](S)C(=O)NCC(=O)N2[C@@H](c3ccccc3O)CC[C@H]2C(=O)O)cc1`: 0.42 nM and 2.2 nM.
As to `COc1ccccc1[C@H]1CC[C@@H](C(=O)O)N1C(=O)CNC(=O)[C@@H](S)Cc1ccc(O)cc1`, the IC50 came to 4.5 nM in assay [1] and 3.4 nM at Neprilysin.
Consider `O=C(NCC(=O)N1[C@@H](c2ccccc2)CC[C@H]1C(=O)O)[C@H](S)Cc1ccccc1`, for which the IC50 was determined as 25 nM in assay [1] and 3.2 nM at Neprilysin.
In the case of `Cc1cccc([C@H]2CC[C@@H](C(=O)O)N2C(=O)CNC(=O)[C@@H](S)Cc2ccccc2)c1`, the IC50 amounted to 6.2 nM in assay [1] and 2.3 nM against Neprilysin.
Regarding `C[C@H](NC(=O)[C@@H](S)Cc1ccccc1)C(=O)N1[C@@H](c2ccccc2)CC[C@H]1C(=O)O`, the IC50 is 45 nM in assay [1] and 10 nM against Neprilysin.
As for `Cc1ccccc1[C@@H]1CCC(C(=O)O)N1C(=O)CNC(=O)[C@@H](S)Cc1ccc(O)cc1` (single isomer, unassigned), the half-inhibitory concentration (IC50) in assay [1] turned out to be 12.5 nM; against Neprilysin, 5.1 nM.
For `O=C(NCC(=O)N1[C@@H](c2ccccc2)CC[C@H]1C(=O)O)[C@@H](S)Cc1ccc(O)cc1`, the IC50 in assay [1] is 4.2 nM; against Neprilysin it was 3.4 nM.
Turning to `O=C(O)c1ccc(CC(S)C(=O)NCC(=O)N2[C@@H](c3ccccc3O)CC[C@H]2C(=O)O)cc1` (some centres not stated), the half-maximal inhibitory concentration (IC50) is 5.3 nM in assay [1] and 62 nM against Neprilysin.
For `Cc1cccc(C2CCC(C(=O)O)N2C(=O)CNC(=O)[C@@H](S)Cc2ccc(O)cc2)c1` (some centres not stated), in that order: 3.1 nM and 1.5 nM.
For `Nc1ccc([C@H]2CC[C@@H](C(=O)O)N2C(=O)CNC(=O)[C@@H](S)Cc2ccc(O)cc2)cc1`, in that order: 23 nM and 26 nM.
The matching figures for `Nc1ccc(C[C@H](S)C(=O)NCC(=O)N2[C@@H](c3ccccc3)CC[C@H]2C(=O)O)cc1`: 3.5 nM and 1.8 nM.
On to `O=C(NCC(=O)N1[C@@H](c2cccc(O)c2)CC[C@H]1C(=O)O)C(S)Cc1ccc(F)cc1` (some centres not stated), for which the results for the 50% inhibitory concentration (IC50) (in assay [1]; on Neprilysin) were 3.8 nM and 5.3 nM, respectively.
With `Cc1ccccc1[C@@H]1CCC(C(=O)O)N1C(=O)CNC(=O)[C@@H](S)Cc1ccccc1` (single isomer, unassigned; 18), the IC50 in assay [1] came to 48 nM; at Neprilysin, 17 nM.
The matching figures for `NCCCCC(S)C(=O)NCC(=O)N1[C@@H](c2ccccc2)CC[C@H]1C(=O)O` (some centres not stated): 403 nM and 500 nM.
In the case of `O=C(NCC(=O)N1[C@@H](c2ccc(O)cc2)CC[C@H]1C(=O)O)[C@@H](S)Cc1ccc(O)cc1`, the half-inhibitory concentration (IC50) in assay [1] came out at 0.46 nM; against Neprilysin, 6.36 nM. Further, the inhibition (commonly the relative decrease from the control value, in per cent) in assay [2] stood at 25%.
For the molecule `O=C(NCC(=O)N1[C@@H](c2cccc(O)c2)CC[C@H]1C(=O)O)[C@@H](S)Cc1cccc(O)c1`, the IC50 is 3.2 nM in assay [1] and 4.3 nM on Neprilysin.
